The subject of assay [1] is Mus musculus. Briefly: Effect on locomotor activity in Swiss Albino mouse assessed as number of crossings in 6 mins at 20 mg/kg administered 30 mins before the test. It is filed as functional. The method in brief: (§1)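 Male Albino Swiss mice given compound ip (1% Tween 80, 10 ml/kg) 30 min before placement singly in plastic cages in a multichannel photobeam activity monitor; ambulation crossings counted over the first 6 min and over a 30 min session. n = 9-10 per group; ANOVA then Dunnett's test.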

Assay [2] concerns Mus musculus. Briefly: Effect on locomotor activity in Swiss Albino mouse assessed as number of crossings in 30 mins at 20 mg/kg administered 30 mins before the test. It is filed as functional. The method in brief: as §1
Assay [3] relates to Mus musculus. Briefly: Antidepressant activity in Swiss Albino mouse assessed as immobility time during final 4 mins of 6 mins session at 10 mg/kg administered 30 mins before the test by forced-swimming test. It is filed as functional. The method in brief:
(§2)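 Male Albino Swiss mice (24–28 g), compound given ip in 1% aqueous Tween 80 (10 ml/kg), 30 min before test. Mouse placed singly in glass cylinder (25 cm high, 10 cm diameter) holding 6 cm water at 23–25 °C for 6 min; immobility (floating, only small head-keeping movements) timed over last 4 min. n = 9-10 per group; one-way ANOVA then Dunnett's test.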

Assay [4] concerns Mus musculus. Kind of assay: Antidepressant activity in Swiss Albino mouse assessed as immobility time during final 4 mins of 6 mins session at 20 mg/kg administered 30 mins before the test by forced-swimming test. It is filed as functional. The gist of the method:
as §2

In assay [5] the test system is Mus musculus. Briefly: Effect on locomotor activity in Swiss Albino mouse assessed as number of crossings in 30 mins at 10 mg/kg administered 30 mins before the test. It is filed as functional. The method in brief: as §1
Assay [6] concerns Mus musculus. Kind of assay: Effect on locomotor activity in Swiss Albino mouse assessed as number of crossings in 30 mins at 1 mg/kg administered 30 mins before the test. It is filed as functional. The method in brief:
as §1

The subject of assay [7] is Mus musculus. Kind of assay: Anxiolytic activity in Swiss Albino mouse assessed as number of punished crossings for 60 secs at 2.5 mg/kg administered 30 mins before the test by four-plate test. It is filed as functional. The gist of the method:
(§3)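 Male Albino Swiss mice (24–28 g), compound suspended in 1% aqueous Tween 80, given ip (10 ml/kg). Mouse placed in box with four metal floor plates, 15 s exploration, then floor electrified (120 V, 0.5 s) at each plate-to-plate crossing, no new shock for 3 s. Punished crossings counted over 60 s. n = 9-10/group; one-way ANOVA then Dunnett's test.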

In assay [8] the test system is Mus musculus. Kind of assay: Anxiolytic activity in Swiss Albino mouse assessed as number of punished crossings for 60 secs at 5 mg/kg administered 30 mins before the test by four-plate test. It is filed as functional. The gist of the method: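 Male Albino Swiss mice dosed ip (1% aqueous Tween 80, 10 ml/kg) 30 min beforehand. Opaque box floored with four metal plates; 15 s free exploration, then each plate-to-plate crossing triggers a 0.5 s, 120 V floor shock, with no new shock for 3 s if running continues. Punished crossings counted over 60 s; n = 9-10, ANOVA plus Dunnett's test.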

For assay [9], the system named is Mus musculus. Briefly: Anxiolytic activity in Swiss Albino mouse assessed as number of punished crossings for 60 secs at 1.25 mg/kg administered 30 mins before the test by four-plate test. It is filed as functional. The gist of the method: as §3
The subject of assay [10] is Mus musculus. Briefly: Antidepressant activity in Swiss Albino mouse assessed as immobility time during final 4 mins of 6 mins session at 5 mg/kg administered 30 mins before the test by forced-swimming test. It is filed as functional. The method in brief:
as §2

Assay [11] can be described thus: Displacement of [3H]prazosin from adrenergic alpha1 receptor in rat cortical membranes. It is filed as cell membranes, Membrane. The method in brief: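 Rat cortical membranes with [3H]-prazosin; phentolamine defines nonspecific binding. 7–9 drug concentrations in triplicate, at least three separate experiments; stopped by GF/B filtration with three ice-cold buffer washes, bound radioactivity by liquid scintillation counting; Ki from non-linear regression and Cheng-Prusoff equation.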
A general note: In a radioligand displacement assay an active substance lowers the binding of a labelled ligand.

Assay [12] concerns the target 5-hydroxytryptamine receptor 7 (Homo sapiens, UniProt P34969). Briefly: Displacement of [3H]5-CT from human 5HT7 expressed in HEK293 cells. It is filed as cell-based. The method in brief: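 HEK293 cells stably transfected with human 5-HT7(b) cDNA; membranes (10 µg protein) incubated 1 h at 37 °C in 50 mM Tris-HCl pH 7.4 with 4 mM MgCl2, 0.1 mM pargyline, 0.1% ascorbic acid, 0.5 nM [3H]-5-CT and 7–9 test concentrations in triplicate; 10 µM 5-HT defines nonspecific binding. GF/B filtration, scintillation counting; Ki via Cheng-Prusoff from ≥3 experiments.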

Assay [13] concerns Mus musculus. Briefly: Antidepressant activity in Swiss Albino mouse assessed as immobility time during final 4 mins of 6 mins session at 1.25 mg/kg administered 30 mins before the test by forced-swimming test. It is filed as functional. The gist of the method:
as §2

The subject of assay [14] is Mus musculus. Briefly: Antidepressant activity in Swiss Albino mouse assessed as immobility time during final 4 mins of 6 mins session at 2.5 mg/kg administered 30 mins before the test by forced-swimming test. It is filed as functional. The gist of the method:
as §2

For assay [15], the system named is Mus musculus. Kind of assay: Effect on locomotor activity in Swiss Albino mouse assessed as number of crossings in 6 mins at 0.3 mg/kg administered 30 mins before the test. It is filed as functional. The method in brief:
as §1

Assay [16] concerns Mus musculus. Briefly: Effect on locomotor activity in Swiss Albino mouse assessed as number of crossings in 30 mins at 0.3 mg/kg administered 30 mins before the test. It is filed as functional. The method in brief: as §1
Assay [17] has as its system Mus musculus. Briefly: Effect on locomotor activity in Swiss Albino mouse assessed as number of crossings in 6 mins at 1 mg/kg administered 30 mins before the test. It is filed as functional. The method in brief: as §1

Activity and Ki data for three compounds are collected here from ChEMBL document CHEMBL1139831, “The influence of modifications in imide fragment structure on 5-HT(1A) and 5-HT(7) receptor affinity and in vivo pharmacological properties of some new 1-(m-trifluoromethylphenyl)piperazines” (Bioorg Med Chem, 2007).

Chain of 5-hydroxytryptamine receptor 7 (P34969 whole entry): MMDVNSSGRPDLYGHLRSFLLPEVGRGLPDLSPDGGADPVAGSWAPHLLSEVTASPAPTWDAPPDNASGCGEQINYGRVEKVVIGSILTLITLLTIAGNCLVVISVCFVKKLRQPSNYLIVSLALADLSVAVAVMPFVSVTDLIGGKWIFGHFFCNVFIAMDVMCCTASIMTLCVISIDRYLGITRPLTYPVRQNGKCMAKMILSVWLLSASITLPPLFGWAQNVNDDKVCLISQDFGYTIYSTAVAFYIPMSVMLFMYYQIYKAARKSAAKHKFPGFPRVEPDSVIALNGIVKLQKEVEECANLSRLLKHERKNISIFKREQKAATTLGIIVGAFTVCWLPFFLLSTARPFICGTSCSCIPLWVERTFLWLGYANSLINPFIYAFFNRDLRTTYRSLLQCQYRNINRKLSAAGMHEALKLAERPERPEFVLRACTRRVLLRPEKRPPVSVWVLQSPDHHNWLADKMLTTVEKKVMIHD

As to `CN(C)CCCN1c2ccccc2CCc2ccccc21` [IMIPRAMINE], the Activity in the assay on Mus musculus [1] worked out at 314.9; in the assay with Mus musculus [2] it was 625.3; in the assay with Mus musculus [3], 149.1 s; with Mus musculus [4], 107.8 s; in the assay on Mus musculus [5], 876.8.

Usually Ki stands for a dissociation constant, usually derived from enzyme kinetics or from competition with a known ligand. High values mean a looser hold on the target, low ones a stronger hold on the target. `CC1(C)CC(=O)N(C2CCC(N3CCN(c4cccc(C(F)(F)F)c4)CC3)CC2)C(=O)C1` (stereo not given): the Activity was found to be 535.3 with Mus musculus [6]; 4.6 in the assay on Mus musculus [7]; 4.6 in the assay on Mus musculus [8]; 4.4 in the assay on Mus musculus [9]; 113.3 s in the assay with Mus musculus [10]; 150.4 s in the assay on Mus musculus [13]. Also, the Activity came to 98.2 s in the assay with Mus musculus [14], 212 in the assay with Mus musculus [15], 630.1 with Mus musculus [16] and 211.7 in the assay on Mus musculus [17]. Further, the Ki is 268 nM in assay [11] and 221 nM in [12].

As to `CN1C(=O)CN=C(c2ccccc2)c2cc(Cl)ccc21` [DIAZEPAM], the figures for the Activity in the assay with Mus musculus [7], in the assay on Mus musculus [8] and with Mus musculus [9] were 6.8, 6.7 and 5.5, respectively.
